# Source: ChEMBL document CHEMBL1131609, “Syntheses and structure-activity relationships of novel retinoid X receptor agonists” (J Med Chem, 1998)
# Activity calls are given as the source filed them. No cut-off for these calls is given here.
# Experiments:
# [1] = molecular target: T1, Retinoic acid receptor alpha (Homo sapiens) (UniProt P10276); experiment: Percent maximal induction of human RAR-alpha receptor relative to ATRA; Inactive; assay type: functional
# T1 sequence (whole entry): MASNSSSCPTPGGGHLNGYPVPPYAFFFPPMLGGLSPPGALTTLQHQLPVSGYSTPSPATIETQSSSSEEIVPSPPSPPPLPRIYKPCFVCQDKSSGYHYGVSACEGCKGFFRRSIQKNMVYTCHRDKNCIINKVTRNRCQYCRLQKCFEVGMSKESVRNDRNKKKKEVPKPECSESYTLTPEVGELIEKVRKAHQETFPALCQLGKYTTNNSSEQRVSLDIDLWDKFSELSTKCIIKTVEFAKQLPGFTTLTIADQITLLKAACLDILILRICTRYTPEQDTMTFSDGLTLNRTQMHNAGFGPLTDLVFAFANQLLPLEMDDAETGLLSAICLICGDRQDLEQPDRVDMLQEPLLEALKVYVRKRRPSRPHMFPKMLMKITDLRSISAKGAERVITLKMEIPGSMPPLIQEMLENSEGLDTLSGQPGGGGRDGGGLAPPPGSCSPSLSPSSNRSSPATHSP
# [2] = molecular target: T1, Retinoic acid receptor alpha (Homo sapiens); experiment: Relative EC30 for human RAR-alpha receptor as EC30(compound) divided by EC30(ATRA); Inactive
# [3] = molecular target: T2, Retinoic acid receptor gamma (Homo sapiens) (UniProt P13631); experiment: Relative EC30 for human RAR-gamma receptor as EC30(compound) divided by EC30(ATRA); inactive
# T2 sequence (whole entry): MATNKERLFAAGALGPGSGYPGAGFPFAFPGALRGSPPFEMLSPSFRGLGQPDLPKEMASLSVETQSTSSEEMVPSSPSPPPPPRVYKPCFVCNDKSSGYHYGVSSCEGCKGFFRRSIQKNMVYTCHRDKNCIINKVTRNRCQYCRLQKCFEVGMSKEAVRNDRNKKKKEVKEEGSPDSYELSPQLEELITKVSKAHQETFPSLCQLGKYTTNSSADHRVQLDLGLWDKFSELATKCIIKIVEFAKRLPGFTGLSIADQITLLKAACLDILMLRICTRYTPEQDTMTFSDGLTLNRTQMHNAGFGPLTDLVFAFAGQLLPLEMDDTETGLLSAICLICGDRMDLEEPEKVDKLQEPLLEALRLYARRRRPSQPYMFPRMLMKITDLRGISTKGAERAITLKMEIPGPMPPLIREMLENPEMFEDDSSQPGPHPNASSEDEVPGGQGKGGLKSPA
# [4] = molecular target: T2, Retinoic acid receptor gamma (Homo sapiens); experiment: Percent maximal induction of human RAR-gamma receptor relative to ATRA; Inactive; assay type: functional
# [5] = molecular target: T2, Retinoic acid receptor gamma (Homo sapiens); experiment: Relative IC50 for human RAR-gamma receptor as IC50(compound) divided by IC50(ATRA)
# Summary of the method: (§1)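 Competitive binding used nuclear extracts of BHK clones stably expressing human RAR-α, β or γ, selected in 250 nM methotrexate. Extracts were incubated with [³H]-ATRA (added as 10 nM solution) and unlabeled compound for 16 h at 4 °C. Free ligand was removed with charcoal/dextran, and the supernatant was counted. Nonspecific binding was taken as binding with 1000-fold excess unlabeled ligand. IC50 from logarithmic plots was divided by the IC50 of ATRA.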
# [6] = molecular target: T1, Retinoic acid receptor alpha (Homo sapiens); experiment: Relative IC50 for human RAR-alpha receptor as IC50(compound) divided by IC50(ATRA); summary of the method: as §1
# [7] = molecular target: T3, Retinoic acid receptor beta (Homo sapiens) (UniProt P10826); experiment: Relative IC50 for human RAR-beta receptor IC50(compound) divided by IC50(ATRA); summary of the method: as §1
# T3 sequence (whole entry): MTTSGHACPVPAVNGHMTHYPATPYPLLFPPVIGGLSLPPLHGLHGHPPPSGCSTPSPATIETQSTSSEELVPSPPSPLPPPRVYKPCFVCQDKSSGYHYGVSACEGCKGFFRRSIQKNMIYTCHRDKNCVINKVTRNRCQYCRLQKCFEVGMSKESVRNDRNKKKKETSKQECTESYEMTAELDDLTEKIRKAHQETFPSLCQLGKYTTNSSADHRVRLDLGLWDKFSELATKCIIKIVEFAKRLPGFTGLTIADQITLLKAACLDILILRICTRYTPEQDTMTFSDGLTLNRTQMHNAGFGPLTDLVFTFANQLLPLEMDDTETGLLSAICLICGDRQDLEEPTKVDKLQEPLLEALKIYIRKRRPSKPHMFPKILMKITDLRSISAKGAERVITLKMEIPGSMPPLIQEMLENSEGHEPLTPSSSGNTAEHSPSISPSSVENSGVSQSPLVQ
# [8] = molecular target: T3, Retinoic acid receptor beta (Homo sapiens); experiment: Relative EC30 for human RAR-beta receptor as EC30(compound) divided by EC30(ATRA)
# [9] = molecular target: T2, Retinoic acid receptor gamma (Homo sapiens); experiment: Relative EC30 for human RAR-gamma receptor as EC30(compound) divided by EC30(ATRA); Inactive
# [10] = molecular target: T3, Retinoic acid receptor beta (Homo sapiens); experiment: Percent maximal induction of human RAR-beta receptor relative to ATRA; Inactive; assay type: functional
# [11] = molecular target: T3, Retinoic acid receptor beta (Homo sapiens); experiment: Relative EC30 for human RAR-beta receptor as EC30(compound) divided EC30(ATRA); Inactive
SMILES,Efficacy [1],Relative EC30 [2],Relative EC30 [3],Efficacy [4],Relative IC50 [5],Relative IC50 [6],Relative IC50 [7],Relative EC30 [8],Relative EC30 [9],Efficacy [10],Relative EC30 [11]
CCC\C(=C(F)/C=C/C(C)=C/C(=O)O)c1ccc2c(c1)CCCN2C(C)C,inactive,inactive,inactive,inactive,,,,,,,
CC(/C=C/C=C(\C)c1ccc2c(c1)CCCN2C(C)C)=C\C(=O)O,,,,,187,372,432,,,,
CC\C(=C(F)/C=C/C(C)=C/C(=O)O)c1ccc2c(c1)CCCN2C(C)C,inactive,,,inactive,,,,1600,,,
CCCC\C(=C(F)/C=C/C(C)=C/C(=O)O)c1ccc2c(c1)CCCN2C(C)C,inactive,inactive,,inactive,,,,,inactive,inactive,inactive
